{
  "source": "paper PMC6587326",
  "about": "(Obesity Science & Practice, 2019)",
  "key": {"[1]": {"assay": "Insulin absorption upon s.c. neck dosing in HFD and LFD rats", "type": "in vivo, Male Sprague Dawley rats", "details": "12 nmol, HFD n = 22, LFD n = 10, p < 0.01", "method_in_brief": "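Rats aged 33–34 weeks, fed a high-fat (60% fat to 22 weeks, then 45%) or low-fat (10% fat) diet from weaning, received 12 nmol test insulin (20 μL) s.c. in the neck. Sublingual-vein blood was drawn at 5, 15 and 60 min, and plasma levels were measured by luminescent oxygen channelling immunoassay. Each rat was dosed five times; mean ± SEM.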"}, "[2]": {"type": "in vivo, Male Sprague Dawley rats", "details": "anaesthetized rats, s.c. 20 μL insulin aspart/iomeprol 80/20; p < 0.001", "method_in_brief": "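Male rats on a high-fat diet (60% fat from weaning to 22 weeks, then 45%) or a low-fat diet (10% fat), aged 36–38 weeks, were isoflurane-anaesthetized. They received 20 μL test insulin mixed 80/20 with iomeprol s.c. in the neck or flank. μCT scans ran to 13 min (neck) or 17 min (flank). Tail blood was taken at 5 and 15 min and measured by luminescent oxygen channelling immunoassay. Three (neck) or four (flank) repeats per rat; mean ± SEM.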"}},
  "data": [
    {"substance": "insulin aspart", "values": [
      {"measurement": "area under the curve (AUC0–60 min), HFD compared with LFD group", "setting": "[1]", "value": "reduced"},
      {"measurement": "mean insulin concentration at 5 and 15 min, flank compared with neck dosing", "setting": "[2]", "value": "significantly lower"}
    ]}
  ]
}
